This note sets out measurements from ChEMBL document CHEMBL4400579, “Antibacterial Strategy against H. pylori: Inhibition of the Radical SAM Enzyme MqnE in Menaquinone Biosynthesis” (ACS Med Chem Lett, 2019).

Test [1] concerns the target T1, Aminodeoxyfutalosine synthase (Thermus thermophilus (strain HB8 / ATCC 27634 / DSM 579), UniProt Q5SK48).
T1 sequence (Q5SK48 whole entry): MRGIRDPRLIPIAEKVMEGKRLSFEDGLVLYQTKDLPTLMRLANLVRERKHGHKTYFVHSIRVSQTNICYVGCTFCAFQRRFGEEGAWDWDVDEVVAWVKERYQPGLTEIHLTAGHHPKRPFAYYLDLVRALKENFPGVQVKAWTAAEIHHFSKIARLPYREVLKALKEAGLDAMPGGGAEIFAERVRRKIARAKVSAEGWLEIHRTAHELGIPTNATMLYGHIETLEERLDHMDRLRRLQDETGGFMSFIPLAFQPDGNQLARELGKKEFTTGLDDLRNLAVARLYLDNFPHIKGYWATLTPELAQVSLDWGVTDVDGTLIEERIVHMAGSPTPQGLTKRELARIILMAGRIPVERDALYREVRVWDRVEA
Nature of the test: Inhibition of N-terminal His6-tagged Thermus thermophilus HB8 MqnE expressed in Escherichia coli BL21 (DE3) co-expressing [4Fe-4S]2+ cluster using 3-(1-carboxyvinyloxy)benzoic acid as substrate preincubated for 15 mins in presence of SAM and substrate followed by Ti(3+)citrate addition and measured by discontinuous HPLC analysis. The essentials: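 [4Fe-4S]2+-reconstituted T. thermophilus MqnE preincubated with a range of inhibitor concentrations plus excess SAM and substrate 1. Reaction started by reducing the enzyme with Ti(III) citrate. Aminofutalosine formation followed by discontinuous HPLC. Normalized relative initial rates plotted against inhibitor concentration to give IC50. Where IC50 fell within 5-fold of enzyme concentration, Ki fitted with the Morrison tight-binding equation.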

For a further test, the system named is Helicobacter pylori. Nature of the test: Antibacterial activity against Helicobacter pylori 26695 ATCC 700392 measured after 72 hrs. The class given is functional, organism-based. The note with it: 26695 ATCC 700392, 72 h. An outline of the steps:
(§1)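 Bacterial growth inhibition measured by 96-well plate liquid culture. IC50 values taken as reported for each organism.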

Test [2] in a line: Antibacterial activity against Campylobacter jejuni ATCC 33560 AS-83-79 measured after 16.4 hrs. The class given is functional, Campylobacter jejuni subsp. jejuni. An outline of the steps:
as §1

Test [3] has as its target T2, Aminodeoxyfutalosine synthase (Thermus thermophilus (strain HB8 / ATCC 27634 / DSM 579)) (UniProt Q5SK48).
T2 sequence (whole entry): T1 sequence (Q5SK48 whole entry)
The test is described as follows: Reversible inhibition of N-terminal His6-tagged Thermus thermophilus HB8 MqnE expressed in Escherichia coli BL21 (DE3) co-expressing [4Fe-4S]2+ cluster assessed as restoration of enzyme activity at 2 mM using 3-(1-carboxyvinyloxy)benzoic acid as substrate preincubated for 1 hr in presence of SAM, substrate and Ti(3+)citrate followed by compound washout and subsequent addition of SAM, substrate and Ti(3+)citrate measured after 1 hr by HPLC analysis. An outline of the steps: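 Reversibility test: MqnE preincubated with inhibitor for 1 h, inhibitor then removed by gel filtration, and enzyme activity compared for restoration.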

Structures are written as SMILES. Activity calls are given as the source filed them. No cut-off for these calls is given here.

Turning to `Nc1ncnc2c1ncn2[C@@H]1O[C@H](CCC(Cc2cccc(C(=O)O)c2)C(=O)O)[C@@H](O)[C@H]1O` (some centres not stated), the IC50 in test [1] worked out at 839 µM; with Helicobacter pylori, 16.1 µM; in test [2], 83.3 µM.
`CN[C@@H]1[C@@H](O)[C@@H](O[C@@H]2[C@@H](O)[C@H](O[C@H]3O[C@H]([C@@H](C)N)CC[C@H]3N)[C@@H](N)C[C@H]2N)OC[C@]1(C)O` [GENTAMICIN C2]: the IC50 amounted to 0.26 µM in the test on Helicobacter pylori and 1.9 µM in test [2].
For the compound `C=C(Cc1cccc(C(=O)O)c1)C(=O)O`, the inhibition entry in test [3] was “Active”. Besides, the values for the IC50 (in test [1]; with Helicobacter pylori; in test [2]) were 38.7 µM, 1.8 µM and 13.6 µM, respectively. Further, the inhibition constant (Ki) in test [1] is 3.1 µM.
For `CCCCSC[C@H]1CN(Cc2c[nH]c3c(N)ncnc23)C[C@@H]1O`, the IC50 in the test with Helicobacter pylori came to 0.012 µM; in test [2] it was 1.4 µM.
